The species named for assay [1] is Homo sapiens. Description: Inhibition of RNA polymerase 2 C-terminal domain phosphorylation at Ser2 residue in human KOPN8 cells at 10 uM after 3 hrs by Western blot analysis relative to control. The format is cell-based. In outline: (§1)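 KOPN-8 cells were exposed to compound for 3 h and 24 h, with or without N-acetylcysteine added to a parallel set as antioxidant. Lysates were analysed by Western blot for cleaved PARP, Mcl-1, Ser-2-phosphorylated RNAPII CTD, cMyc, total Rb and pRb. Signals were compared against controls for dose-dependent change.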

In assay [2] the test system is KOPN-8. Description: Induction of apoptosis in human KOPN8 cells assessed as early apoptotic cells at 10 uM after 24 hrs by Annexin V-FITC/propidium iodide staining-based flow cytometry (reference value: 0.1%). The class given is functional. The gist of the method: (§2)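 KOPN-8 cells treated 24 h alongside a DMSO vehicle and a staurosporine (2.0 µM) positive control. Apoptosis was scored by FITC Annexin V / propidium iodide flow cytometry with quadrant gating (early, late apoptotic). DNA content was measured by PI staining to give the percentage of cells in G0/G1, S and G2/M. Groups were compared by t-test; error bars are SD.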
For orientation: A flow cytometer gives signals particle by particle.

The test system of assay [3] is KOPN-8. Description: Effect on c-Myc expression in human KOPN8 cells after 3 to 24 hrs by Western blot analysis. The format is functional, cell-based. The gist of the method: (§3)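 KOPN-8 cells were treated at 10–100 µM final, with or without N-acetylcysteine co-addition, for 3 h and 24 h. Lysates were analysed by Western blot for PARP cleavage, Mcl-1, phospho-Ser2 RNAPII CTD, c-Myc, total Rb and pRb. Levels are relative to the vehicle control.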

Assay [4] concerns KOPN-8. Description: Cell cycle arrest in human KOPN8 cells assessed as accumulation at G0/G1 phase at 10 uM after 24 hrs by propidium iodide staining-based flow cytometry (reference value: 24.77%). The class given is functional. In outline:
as §2

A further assay has as its system MDA-MB-231. The assay is described as follows: Cell cycle arrest in human MDA-MB-231 cells assessed as accumulation at G0/G1 phase at 20 uM after 24 hrs by propidium iodide staining-based flow cytometry (reference value: 70.47%). The format is functional.
The target in assay [5] is T1, Retinoblastoma-associated protein (Homo sapiens) (UniProt P06400).
T1 sequence (whole entry): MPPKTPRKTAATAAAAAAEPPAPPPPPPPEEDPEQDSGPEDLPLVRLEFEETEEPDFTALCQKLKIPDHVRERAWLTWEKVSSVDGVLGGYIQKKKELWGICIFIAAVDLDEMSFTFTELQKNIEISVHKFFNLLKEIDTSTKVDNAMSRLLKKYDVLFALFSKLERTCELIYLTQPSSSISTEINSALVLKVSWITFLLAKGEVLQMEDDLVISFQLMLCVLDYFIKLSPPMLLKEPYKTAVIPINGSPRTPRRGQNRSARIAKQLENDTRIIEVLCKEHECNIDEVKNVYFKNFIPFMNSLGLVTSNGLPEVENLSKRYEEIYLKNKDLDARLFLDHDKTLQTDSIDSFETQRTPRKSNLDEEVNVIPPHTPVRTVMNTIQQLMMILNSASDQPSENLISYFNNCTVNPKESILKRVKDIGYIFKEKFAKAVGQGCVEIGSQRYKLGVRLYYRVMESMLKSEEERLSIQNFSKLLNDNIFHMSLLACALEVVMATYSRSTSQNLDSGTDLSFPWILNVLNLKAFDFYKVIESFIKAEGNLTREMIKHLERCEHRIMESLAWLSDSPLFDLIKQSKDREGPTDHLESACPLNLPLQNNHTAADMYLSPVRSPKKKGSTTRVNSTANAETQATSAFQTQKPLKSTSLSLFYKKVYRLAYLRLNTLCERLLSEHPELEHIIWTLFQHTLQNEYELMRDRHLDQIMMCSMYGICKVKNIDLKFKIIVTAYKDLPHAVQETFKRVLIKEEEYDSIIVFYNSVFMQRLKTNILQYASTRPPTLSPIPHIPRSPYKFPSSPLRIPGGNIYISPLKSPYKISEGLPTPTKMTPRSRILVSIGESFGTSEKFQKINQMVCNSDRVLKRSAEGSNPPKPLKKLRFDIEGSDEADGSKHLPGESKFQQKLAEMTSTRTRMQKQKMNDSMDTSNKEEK
The assay is described as follows: Inhibition of Rb phosphorylation in human KOPN8 cells assessed as ratio of phosphorylated Rb to total Rb levels at 30 uM after 24 hrs by Western blot analysis relative to control. The class given is cell-based. The gist of the method: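 KOPN-8 pre-B ALL cells were treated for 3 h and 24 h, with or without N-acetyl cysteine added to a parallel set of cells as an antioxidant/ROS quencher. Lysates were analysed by Western blot for phosphorylated Rb and total Rb. The same blots also probed PARP cleavage, Mcl-1, Ser-2-phosphorylated RNAPII CTD and cMyc.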

The species named for assay [6] is Homo sapiens. The assay is described as follows: Inhibition of RNA polymerase 2 C-terminal domain phosphorylation at Ser2 residue in human KOPN8 cells after 24 hrs by Western blot analysis. The format is cell-based. The gist of the method: as §1
Assay [7] concerns KOPN-8. Description: Induction of apoptosis in human KOPN8 cells assessed as effect on Mcl-1 level at 100 uM pre-treated with NAC for 1 hr and measured after 24 hrs by Western blot analysis relative to control. The format is functional. The gist of the method: as §1
For assay [8], the system named is KOPN-8. The assay is described as follows: Induction of apoptosis in human KOPN8 cells assessed as upregulation of cleaved PARP level after 3 to 24 hrs by Western blot analysis. The class given is functional, cell-based. In outline: as §1
A general note: In western blotting, separated proteins are transferred to a membrane and probed.

In assay [9] the test system is KOPN-8. The assay is described as follows: Induction of apoptosis in human KOPN8 cells assessed as effect on Mcl-1 level at 10 uM pre-treated with NAC for 1 hr and measured after 24 hrs by Western blot analysis relative to control. The class given is functional.
For assay [10], the species on record is Homo sapiens. The assay is described as follows: Inhibition of RNA polymerase 2 C-terminal domain phosphorylation at Ser2 residue in human KOPN8 cells at 100 uM after 24 hrs by Western blot analysis relative to control. The class given is cell-based. The gist of the method: as §1
The subject of assay [11] is KOPN-8. Description: Effect on c-Myc expression in human KOPN8 cells at 30 uM after 24 hrs by Western blot analysis relative to control. The format is functional. In outline: as §3
The subject of assay [12] is KOPN-8. The assay is described as follows: Effect on c-Myc expression in human KOPN8 cells at 30 uM pre-treated with NAC for 1 hr and measured after 24 hrs by Western blot analysis relative to control. The class given is functional.
In assay [13] the test system is KOPN-8. Description: Effect on c-Myc expression in human KOPN8 cells at 10 uM after 24 hrs by Western blot analysis relative to control. The format is functional. The gist of the method: as §3
The subject of the next assay is SUP-B15. The assay is described as follows: Induction of apoptosis in human SUP-B15 cells assessed as necrotic cells at 10 uM after 24 hrs by Annexin V-FITC/propidium iodide staining-based flow cytometry (reference value: 9.2%). The format is functional.
In assay [14] the test system is KOPN-8. Description: Induction of apoptosis in human KOPN8 cells assessed as effect on Mcl-1 level at 0.5 uM after 3 hrs by Western blot analysis relative to control. The class given is functional.

For the molecule `COc1ccc(-c2c(I)c(=O)c3c(OC)cc(OC)cc3n2S(=O)(=O)c2ccc(OC)cc2)cc1`, the fold change (FC) came to 0.7 in the assay listed under Homo sapiens [1]; 1 in assay [5]; 0.2 with KOPN-8 [7]; 0.8 with KOPN-8 [9]; 0.2 in the assay filed under Homo sapiens [10]; 0.9 in the assay with KOPN-8 [11]. In addition, the figures for the “fold change (FC)” value in the assay on KOPN-8 [12] and in the assay on KOPN-8 [13] were 1 and 1.3, respectively. The Activity in the assay with KOPN-8 [2] was 0.2%; with KOPN-8 [3], “Dose-dependent effect”; with KOPN-8 [4], 47.22%; in the assay with MDA-MB-231, 66.22%; with KOPN-8 [8], “Dose-dependent effect”; in the assay on SUP-B15 it was 15.7%. Also, the inhibition result in the assay listed under Homo sapiens [6] was “Dose-dependent effect”.
On to `CN(C)C(=O)c1cc2cnc(Nc3ccc(N4CCNCC4)cn3)nc2n1C1CCCC1` [RIBOCICLIB], for which the “fold change (FC)” value in the assay on KOPN-8 [14] amounted to 0.9.

Source of the values: ChEMBL document CHEMBL4196009, “Novel vitexin-inspired scaffold against leukemia” (Eur J Med Chem, 2018).
